Data from ChEMBL document CHEMBL2203005 (Bioorg Med Chem, 2012).

Legend:
[1] = target: NAD(P)H dehydrogenase [quinone] 1 (Mus musculus) (UniProt Q64669); assay: Induction of quinone reductase-1 activity in mouse Hepa-1c1c7 cells after 48 hrs by MTT assay; assay type: cell-based
In short: (§1)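 Hepa 1c1c7 murine hepatoma cells exposed to compound (max 50 μM) for 48 h in 96-well format, then permeabilized with digitonin. QR1 activity read as NADPH-dependent menadiol-mediated MTT reduction to formazan, absorbance 595 nm; crystal violet total-protein assay in parallel. CD = concentration doubling activity, determined only where induction ratio > 2. Three independent experiments in duplicate; 4′-bromoflavone positive control.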

[2] = target: NAD(P)H dehydrogenase [quinone] 1 (Mus musculus) (UniProt Q64669); assay: Induction of quinone reductase-1 activity in mouse BPrc1 cells after 48 hrs by MTT assay; assay type: cell-based
[3] = target: T1, Nitric oxide synthase, inducible (Mus musculus, UniProt P29477); assay: Inhibition of LPS-induced iNOS activity in mouse RAW 264.7 cells assessed as inhibition of NO production pretreated with compound for 30 mins before LPS challenge after 24 hrs by Griess reagent method; assay type: cell-based
T1 sequence (P29477 whole entry): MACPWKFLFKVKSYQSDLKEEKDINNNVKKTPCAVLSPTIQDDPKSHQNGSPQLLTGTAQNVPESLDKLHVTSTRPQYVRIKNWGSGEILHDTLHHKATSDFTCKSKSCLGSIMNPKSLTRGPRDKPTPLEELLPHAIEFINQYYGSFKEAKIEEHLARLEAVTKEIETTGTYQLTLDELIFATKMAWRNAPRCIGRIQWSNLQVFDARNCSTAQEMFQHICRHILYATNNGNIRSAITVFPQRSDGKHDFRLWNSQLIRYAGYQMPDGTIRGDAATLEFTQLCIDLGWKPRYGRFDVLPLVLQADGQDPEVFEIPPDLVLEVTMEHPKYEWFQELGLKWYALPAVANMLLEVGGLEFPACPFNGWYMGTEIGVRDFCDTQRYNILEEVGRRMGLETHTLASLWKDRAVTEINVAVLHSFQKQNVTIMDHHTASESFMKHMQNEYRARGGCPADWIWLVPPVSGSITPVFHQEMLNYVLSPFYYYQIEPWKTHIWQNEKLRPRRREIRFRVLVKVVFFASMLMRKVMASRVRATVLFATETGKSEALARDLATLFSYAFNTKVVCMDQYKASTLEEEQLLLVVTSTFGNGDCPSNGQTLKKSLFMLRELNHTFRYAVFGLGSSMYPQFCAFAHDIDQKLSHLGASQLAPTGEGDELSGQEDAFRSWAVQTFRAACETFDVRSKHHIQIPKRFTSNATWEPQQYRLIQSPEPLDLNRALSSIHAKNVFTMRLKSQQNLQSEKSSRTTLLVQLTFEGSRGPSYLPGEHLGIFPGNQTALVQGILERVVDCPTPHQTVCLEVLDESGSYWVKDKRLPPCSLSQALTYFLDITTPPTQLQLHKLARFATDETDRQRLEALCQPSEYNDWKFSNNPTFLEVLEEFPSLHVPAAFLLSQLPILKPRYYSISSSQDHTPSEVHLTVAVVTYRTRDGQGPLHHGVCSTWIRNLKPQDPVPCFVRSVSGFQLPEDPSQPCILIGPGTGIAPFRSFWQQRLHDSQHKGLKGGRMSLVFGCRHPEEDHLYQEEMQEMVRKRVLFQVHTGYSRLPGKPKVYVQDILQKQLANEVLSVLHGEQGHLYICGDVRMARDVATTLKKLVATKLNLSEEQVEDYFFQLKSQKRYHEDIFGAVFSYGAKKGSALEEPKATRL

[4] = target: T2, Nitric oxide synthase, inducible (Mus musculus) (UniProt P29477); assay: Inhibition of LPS-induced iNOS activity in mouse RAW 264.7 cells assessed as inhibition of NO production at 50 uM pretreated with compound for 30 mins before LPS challenge after 24 hrs by Griess reagent method; assay type: cell-based
T2 sequence (whole entry): T1 sequence (P29477 whole entry)

[5] = Inhibition of TNFalpha-induced NF-kappaB activity expressed in HEK293 cells by luciferase reporter gene assay; assay type: cell-based; settings: Homo sapiens
HEK293 = assay: Inhibition of TNFalpha-induced NF-kappaB activity expressed in HEK293 cells at 50 uM by luciferase reporter gene assay; assay type: cell-based; settings: Homo sapiens
Aromatase [6] = target: T3, Aromatase (Homo sapiens, UniProt P11511)
T3 sequence (P11511 whole entry): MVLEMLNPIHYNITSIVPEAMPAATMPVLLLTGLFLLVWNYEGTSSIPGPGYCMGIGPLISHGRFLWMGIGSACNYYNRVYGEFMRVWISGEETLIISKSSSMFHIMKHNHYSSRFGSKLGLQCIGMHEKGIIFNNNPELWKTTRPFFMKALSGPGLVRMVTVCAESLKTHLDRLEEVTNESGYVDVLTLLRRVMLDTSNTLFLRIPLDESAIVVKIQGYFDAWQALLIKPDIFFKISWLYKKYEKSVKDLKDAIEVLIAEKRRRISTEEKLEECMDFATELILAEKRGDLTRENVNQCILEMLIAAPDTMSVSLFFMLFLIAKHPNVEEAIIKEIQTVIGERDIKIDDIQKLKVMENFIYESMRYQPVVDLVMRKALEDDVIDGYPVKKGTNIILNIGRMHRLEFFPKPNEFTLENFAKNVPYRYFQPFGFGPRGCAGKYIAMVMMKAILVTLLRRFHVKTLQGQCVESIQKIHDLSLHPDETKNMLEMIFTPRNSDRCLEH

Aromatase [7] = target: T3, Aromatase; settings: 0.5 h, read-out: INH
[8] = target: NAD(P)H dehydrogenase [quinone] 1 (Mus musculus) (UniProt Q64669); assay: Induction of quinone reductase-1 activity in mouse Hepa-1c1c7 cells assessed as induction ratio after 48 hrs by MTT assay relative to control; assay type: cell-based; in short: as §1
[9] = target: NAD(P)H dehydrogenase [quinone] 1 (Mus musculus) (UniProt Q64669); assay: Induction of quinone reductase-1 activity in mouse TAOc1BPrc1 cells after 48 hrs by MTT assay; assay type: cell-based

NAD(P)H dehydrogenase [quinone] 1 (Mus musculus), sequence (Q64669 whole entry): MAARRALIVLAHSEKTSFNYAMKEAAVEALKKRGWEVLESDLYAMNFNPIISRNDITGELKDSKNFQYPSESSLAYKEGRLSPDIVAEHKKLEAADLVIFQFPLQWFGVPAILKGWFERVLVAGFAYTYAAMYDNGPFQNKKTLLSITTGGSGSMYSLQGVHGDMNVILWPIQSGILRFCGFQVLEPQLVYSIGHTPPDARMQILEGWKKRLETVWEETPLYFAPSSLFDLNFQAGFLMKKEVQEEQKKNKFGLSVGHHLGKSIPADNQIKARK

CD [1]	CD [2]	SMILES	further results
> 50 µM	–	Cc1c(Cl)cccc1-c1nsc(-c2cccc(Cl)c2C)n1	–
> 50 µM	> 50 µM	COc1cccc(-c2csc(-c3cccc(Br)c3)n2)c1	–
–	–	Fc1ccccc1-c1nsc(-c2ccccc2F)n1	IC50 [3]: > 50 µM; inhibition [4]: 12.9%; IC50 [5]: > 50 µM; inhibition (HEK293): 40.7%; IC50 (Aromatase [6]): > 50 µM; inhibition at 50 µM (Aromatase [7]): 53.2%
–	> 50 µM	COc1cccc(-c2nsc(-c3cccc(OC)c3)n2)c1	–
–	–	COc1cccc(-c2csc(-c3ccccc3)n2)c1	IC50 [3]: 45.3 µM; inhibition [4]: 62%; IC50 [5]: 31.6 µM; inhibition (HEK293): 64%; IC50 (Aromatase [6]): > 50 µM; inhibition at 50 µM (Aromatase [7]): 27.1%
0.44 µM	–	Cc1ccc(Cl)cc1-c1nsc(-c2ccc(Cl)cc2C)n1	Ratio [8]: 4.9
> 50 µM	> 50 µM	CCCCc1ccc(-c2nc(-c3ccccc3)cs2)cc1	–
> 50 µM	> 50 µM	COc1cccc(-c2csc(-c3cccc(Cl)c3Cl)n2)c1	–
> 50 µM	> 50 µM	COc1cccc(-c2csc(-c3cc(OC)ccc3F)n2)c1	–
–	> 50 µM	COc1cccc(-c2csc(-c3cccc(F)c3F)n2)c1	–
–	–	Fc1ccccc1-c1nc(-c2ccccc2)ns1	CD [9]: 0.1 µM
> 50 µM	> 50 µM	CCCCc1ccc(-c2nc(-c3cccc(OC)c3)cs2)cc1	–
–	> 50 µM	COc1cccc(-c2csc(-c3ccc(C)cc3Br)n2)c1	–
> 50 µM	> 50 µM	COc1cccc(-c2csc(-c3cccc(Cl)c3C)n2)c1	–
–	> 50 µM	Brc1cccc(-c2nc(-c3ccccc3)cs2)c1	–
> 50 µM	> 50 µM	FC(F)(F)c1ccccc1-c1nc(-c2ccccc2)cs1	–
–	> 50 µM	Fc1ccccc1-c1nsc(-c2ccccc2)n1	–
–	> 50 µM	Cc1c(Cl)cccc1-c1nc(-c2ccccc2)cs1	–
–	> 50 µM	Clc1cccc(Cl)c1-c1nc(-c2ccccc2)cs1	–
–	> 50 µM	Cc1ccc(-c2nc(-c3ccccc3)cs2)c(Br)c1	–
> 50 µM	> 50 µM	COc1cccc(-c2csc(-c3cccc(OC)c3F)n2)c1	–
–	–	COc1cccc(-c2csc(-c3cccc(OC)c3)n2)c1	IC50 [3]: > 50 µM; IC50 [5]: 20.3 µM; IC50 (Aromatase [6]): > 50 µM
> 50 µM	–	Cc1ccc(Br)cc1-c1nsc(-c2ccc(Br)cc2C)n1	Ratio [8]: 2.3
–	> 50 µM	COc1cccc(-c2noc(-c3cccc(OC)c3)n2)c1	–

SMILES	CD [1]	CD [2]	further results
COc1cccc(-c2nc(-c3ccccc3)cs2)c1	–	> 50 µM	IC50 [3]: > 50 µM; IC50 [5]: 2.7 µM; IC50 (Aromatase [6]): > 50 µM; inhibition at 50 µM (Aromatase [7]): 35.5%
c1ccc(-c2nsc(-c3ccccc3)n2)cc1	–	> 50 µM	IC50 [3]: > 50 µM; IC50 [5]: 47.7 µM; inhibition at 50 µM (Aromatase [7]): 60.2%
